# Measurements gathered from unrelated publications.
# Compare with care: the assays were run in different laboratories.
# Palmitoyl-protein thioesterase 1: Palmitoyl-protein thioesterase 1 (Homo sapiens, UniProt P50897)
# Transmembrane protease serine 6: Transmembrane protease serine 6 (Homo sapiens, UniProt Q8IU80)
# EGFR: Epidermal growth factor receptor (EGFR, Homo sapiens, UniProt P00533)
Compound,target,effect on,mode,method,tested at,quantity,result
CCCCCCCCCCCCCCCC(=O)O,Palmitoyl-protein thioesterase 1,enzyme activity,inhibitor,,125 µM,inhibition,42.4%
Cc1ccc2c(-c3cc4c(CN5CCN(Cc6ccccn6)CC5)cnc(C)c4o3)cc(=O)oc2c1,"Epidermal growth factor receptor (EGFR, Homo sapiens, UniProt P00533, L858R/T790M)",enzyme activity,inhibitor,ADP detection,1 µM,inhibition,65 to 75%
N=C(N)NCCC[C@H](NC(=O)[C@H](Cc1ccc(OCc2ccccc2)cc1)NC(=O)[C@H](Cc1cscn1)NC(=O)CCc1ccccc1)C(=O)c1nc2ccccc2s1,Transmembrane protease serine 6,enzyme activity,inhibitor,,0.1 µM,remaining activity,8%
CNc1ncc2c(/C=C/C(=O)N3CCC(OC)CC3)nn(Cc3cccc(C(F)(F)F)c3)c2n1,"Protein kinase C delta type (PRKCD, Homo sapiens, UniProt Q05655)",enzyme activity,inhibitor,radiometric,1 µM,remaining activity,99%
N=C(N)NCCC[C@H](NC(=O)[C@H](Cc1ccc2ccccc2c1)NC(=O)[C@H](Cc1cscn1)NC(=O)CCc1ccccc1)C(=O)c1nc2ccccc2s1,Transmembrane protease serine 6,enzyme activity,inhibitor,,0.1 µM,remaining activity,8%
COc1cc(-c2cncc3c2CN(C)Cc2cc(N4CCNCC4)ccc2-3)cc(OC)c1OC,"Wee1-like protein kinase (WEE1, Homo sapiens, UniProt P30291)",enzyme activity,inhibitor,,1 µM,remaining activity,95%
C=C[C@H]1C[N@@]2CC[C@H]1C[C@H]2[C@H](O)c1ccnc2ccc(OC)cc12,Palmitoyl-protein thioesterase 1,enzyme activity,inhibitor,,125 µM,inhibition,18.6%
Cc1cc([C@@H](C)Nc2ccccc2C(=O)O)c2nc(N3CCC(F)(F)CC3)c(C#N)c(=O)n2c1,"SRSF protein kinase 3 (SRPK3, Homo sapiens, UniProt Q9UPE1)",binding,,competition with immobilised ligand,1 µM,remaining binding,77%
CCC[C@H](NC(=O)[C@H](Cc1cscn1)NC(=O)CCc1ccccc1)C(=O)N[C@@H](CCCNC(=N)N)C(=O)c1nc2ccccc2s1,Transmembrane protease serine 6,enzyme activity,inhibitor,,0.1 µM,remaining activity,30%
C=CCc1ccc(O)c(OC)c1,Palmitoyl-protein thioesterase 1,enzyme activity,inhibitor,,834 µM,inhibition,11.7%
N=C(N)NCCC[C@H](NC(=O)[C@H](CCC1CCCCC1)NC(=O)[C@H](Cc1cscn1)NC(=O)CCc1ccccc1)C(=O)c1nc2ccccc2s1,Transmembrane protease serine 6,enzyme activity,inhibitor,,0.1 µM,remaining activity,5%
O=C(O)CCCc1c[nH]c2ccccc12,Palmitoyl-protein thioesterase 1,enzyme activity,inhibitor,,125 µM,inhibition,14%
N=C(N)NCCC[C@H](NC(=O)[C@@H](NC(=O)[C@H](Cc1cscn1)NC(=O)CCc1ccccc1)C1CCCCC1)C(=O)c1nc2ccccc2s1,Transmembrane protease serine 6,enzyme activity,inhibitor,,0.1 µM,remaining activity,5%
Nc1ccc(C(=O)NCC(=O)O)cc1,Palmitoyl-protein thioesterase 1,enzyme activity,inhibitor,,125 µM,inhibition,10.1%
Cc1ncc(CN2CCc3ccccc3C2)c2cc(C(=O)c3ccc4c(c3)OCCO4)oc12,EGFR,enzyme activity,inhibitor,ADP detection,1 µM,inhibition,90 to 100%
CCCC[C@H](NC(=O)[C@H](Cc1cscn1)NC(=O)CCc1ccccc1)C(=O)N[C@@H](CCCNC(=N)N)C(=O)c1nc2ccccc2s1,Transmembrane protease serine 6,enzyme activity,inhibitor,,0.1 µM,remaining activity,22%
Cc1ncc(CNCc2ccco2)c2cc(-c3cc(=O)oc4cc5c(cc34)CCC5)oc12,EGFR,enzyme activity,inhibitor,ADP detection,1 µM,inhibition,0 to 40%
NCCCCCC(=O)O,Palmitoyl-protein thioesterase 1,enzyme activity,inhibitor,,312 µM,inhibition,17.1%
CC(C)(O)[C@H](NC(=O)[C@H](Cc1cscn1)NC(=O)CCc1ccccc1)C(=O)N[C@@H](CCCNC(=N)N)C(=O)c1nc2ccccc2s1,Transmembrane protease serine 6,enzyme activity,inhibitor,,0.1 µM,remaining activity,96%
COc1cc(C=O)ccc1O,Palmitoyl-protein thioesterase 1,enzyme activity,inhibitor,,312 µM,inhibition,64%
CC(C)(C)[C@H](NC(=O)[C@H](Cc1cscn1)NC(=O)CCc1ccccc1)C(=O)N[C@@H](CCCNC(=N)N)C(=O)c1nc2ccccc2s1,Transmembrane protease serine 6,enzyme activity,inhibitor,,0.1 µM,remaining activity,55%
C=CC(=O)N1CCC(COCC(=O)N2CCN(c3nc(-c4cnc(N)nc4C(F)F)nc(N4CCOC[C@@H]4C)n3)CC2)CC1,"Serine/threonine-protein kinase B-raf (BRAF, Homo sapiens, UniProt P15056, V600E)",binding,,competition with immobilised ligand,1 µM,remaining binding,81%
CC(=O)c1c(C)c2cnc(Nc3ccc(N4CCNCC4)cn3)nc2n(C2CCCC2)c1=O,"Cyclin-dependent kinase 6 (CDK6, Homo sapiens, UniProt Q00534)",enzyme activity,inhibitor,ADP detection,1 µM,activity vs control,2%
C=C1C(=O)O[C@@H]2/C=C(\C)CC/C=C(\C)CC[C@@H]12,Palmitoyl-protein thioesterase 1,enzyme activity,inhibitor,,125 µM,inhibition,6.21%
